# Results published in PubChem BioAssay AID651723 (Broad Institute, 2012).
# Among all 350,000 compounds or so, about 740 (0.21%) were called active.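 The calls were made as follows: active = every replicate reaching activation of at least 50%, whatever the mean replicate activation; inconclusive = replicates that disagree or another doubt; inactive = the rest.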 Shown is part of a subset that was picked to be rich in actives.
# Test: compounds raising PGC1a acetylation signal, primary screen, PGC1a modulator project, cell-based, U2OS, AlphaScreen, signal-increasing mode (AID 651723)
# Settings: overnight, at 15.6 µM, active compounds read high
# How it was run: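 Incubation: overnight compound treatment, 37 °C. System: U2OS cells transduced with flag-tagged PGC1a and GCN5 acetyltransferase. Detection: AlphaScreen lysate read. Compound: single-point compound dosing.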
row,SMILES,activation
1,CCC(C)(O)C(=O)OC1C(=O)OC2CC3C(C)=CC(=O)C(O)C3(C)C3C4(O)OCC23C1C(C)C4O (configuration not stated),-80% (inactive)
2,O=C(c1cc(S(=O)(=O)N2CCOCC2)ccc1F)N1CCC2(CC1)OCCO2,-52.8% (inactive)
3,COC1C(O)C(C)OC(OC2CCC3(C=O)C(CCC4C3CCC3(C)C(C5=CC(=O)OC5)CCC43O)C2)C1O (configuration not stated),-82.1% (inactive)
4,c1ccc(C(CN2CCCCC2)c2ccccc2)cc1,-40.7% (inactive)
5,O=C(CSC1c2ccccc2-c2ccccc21)N/N=C/c1ccccc1,73% (active)
6,CN(C)CC1Oc2ccccc2OC1(O)c1ccccc1 (configuration not stated),249% (active)
7,CC(=O)OC1C2(CC3N4C(=O)C5(CO)SSC4(CC31O)C(=O)N5C)OC(C)C(C)(C)C2=O (configuration not stated),-60.7% (inactive)
